# Test results taken from ChEMBL document CHEMBL4431376, “CZ415, a Highly Selective mTOR Inhibitor Showing in Vivo Efficacy in a Collagen Induced Arthritis Model” (ACS Med Chem Lett, 2016).
# Experiments:
# Mus musculus [1] = test: Time duration for free plasma concentration stays above invivo EC50 in DBA/1 OlaHsd mouse immunized with bovine type2 collagen in Freund's complete adjuvant at 10 mg/kg, po bid administered starting on day 22 post immunization measured on day 31 post immunization; assay type: ADME, organism-based; conditions: in vivo
# Method in brief: (§1)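 Blood drug levels were measured on study day 31 in CIA mice dosed at 10 mg/kg PO bid (n = 10), with vehicle 5% DMSO/95% (10% kleptose). AUC and Cmax were derived from these levels. Time above EC50 was judged against the human whole-blood IFNγ assay EC50 and the anti-CD3 mouse PK/PD EC50.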
# [2] = Solubility of compound in fasted state simulated intestinal fluid; assay type: physicochemical
# Method in brief: (§2)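 logD measured at pH 7.4. Kinetic solubility measured by CLND. Solubility also measured in FaSSIF and FeSSIF biorelevant media.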
# [3] = Intrinsic clearance in pooled human liver microsomes at 1 uM incubated up to 40 mins in presence of NADPH by LC-MS/MS analysis; assay type: ADME, Microsome
# Method in brief: (§3)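 Metabolic stability was assessed in liver microsomes (rat, dog, human) and hepatocytes (dog, human). Intrinsic clearance was calculated as μL/min/g liver.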
# Mus musculus [4] = organism: Mus musculus; test: animal or person; conditions: C57BL/6J
# [5] = Apparent permeability from apical to basolateral side in human CaCo2 cells; assay type: ADME, cell-based; conditions: Caco-2
# Method in brief: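 Caco-2 monolayer permeability, measured as Papp in the apical-to-basolateral and basolateral-to-apical directions.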
# [6] = AUC in DBA/1 OlaHsd mouse immunized with bovine type2 collagen in Freund's complete adjuvant at 10 mg/kg, po bid administered starting on day 22 post immunization measured on day 31 post immunization; assay type: ADME, organism-based; conditions: in vivo; method in brief: as §1
# [7] = Intrinsic clearance in pooled rat liver microsomes at 1 uM incubated up to 40 mins in presence of NADPH by LC-MS/MS analysis; assay type: ADME, Microsome; method in brief: as §3
# Cytochrome P450 3A4 [8] = target: T1, Cytochrome P450 3A4 (Homo sapiens, UniProt P08684); test: Inhibition of CYP3A4 in human liver microsomes; assay type: ADME
# T1 sequence (P08684 whole entry): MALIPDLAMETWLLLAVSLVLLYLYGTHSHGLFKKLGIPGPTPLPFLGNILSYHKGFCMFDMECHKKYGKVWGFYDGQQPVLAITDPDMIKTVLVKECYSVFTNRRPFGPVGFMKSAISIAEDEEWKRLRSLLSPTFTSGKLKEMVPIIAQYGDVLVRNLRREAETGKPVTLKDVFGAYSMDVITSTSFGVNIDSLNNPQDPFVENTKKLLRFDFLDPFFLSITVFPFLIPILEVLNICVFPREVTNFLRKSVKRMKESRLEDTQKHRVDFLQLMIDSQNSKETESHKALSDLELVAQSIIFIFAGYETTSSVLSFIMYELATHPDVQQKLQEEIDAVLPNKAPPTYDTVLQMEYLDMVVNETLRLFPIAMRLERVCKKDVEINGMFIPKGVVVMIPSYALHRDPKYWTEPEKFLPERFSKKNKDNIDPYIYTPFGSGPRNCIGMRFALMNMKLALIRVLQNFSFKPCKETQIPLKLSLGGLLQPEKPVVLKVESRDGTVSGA
# [9] = Plasma clearance in Sprague-Dawley rat at 1 mg/kg, iv as bolus dose or 3 mg/kg, po administered through gavage measured up to 8 hrs by LC-MS/MS analysis relative to liver blood flow; assay type: ADME, organism-based; conditions: in vivo
# Method in brief: (§4)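 Rats (n = 3 per route) given a 1 mg/kg intravenous bolus or 3 mg/kg as an oral solution. Vehicle was 5% DMSO/95% (10% Kleptose). Plasma concentration was followed over time to derive PK parameters and oral bioavailability. Clearance was also expressed relative to liver blood flow.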
# Mus musculus [10] = test: Anti-inflammatory activity in DBA/1 OlaHsd mouse immunized with bovine type2 collagen in Freund's complete adjuvant assessed as reduction in AUC of clinical arthritis score at 10 mg/kg, po bid administered starting on day 22 post immunization until day 33 post immunization relative to control; assay type: functional; design: scale not given: the % may be the effect or the level left; conditions: in the assay text read “until day 34 post immunization” for “until day 33 post immunization”
# Method in brief: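 Semiestablished CIA design. Mice received bovine type II collagen at day 0 with a boost at day 21. Dosing at 10 mg/kg PO bid ran from day 22 to day 34, in 5% DMSO/95% (10% kleptose), n = 10 per group; normal controls n = 4. Paws were scored daily for erythema and swelling (0–5), summarized as AUC. Body weight was tracked over time.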
# [11] = Blood clearance in Sprague-Dawley rat at 1 mg/kg, iv as bolus dose or 3 mg/kg, po administered through gavage measured up to 8 hrs by LC-MS/MS analysis; assay type: ADME, organism-based; conditions: whole blood; method in brief: as §4
# Cytochrome P450 3A4 [12] = target: T1, Cytochrome P450 3A4; test: Time-dependent inhibition of CYP3A4 in human liver microsomes at 50 uM; assay type: ADME
# Method in brief: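 CYP3A4 induction tested at 10 μM. Time-dependent inhibition of CYP3A4 tested at up to 50 μM.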
# [13] = Protein binding in rat plasma; assay type: ADME, cell-free; conditions: read-out: PPB (converted)
# Method in brief: (§5)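 Plasma protein binding was determined in rat, mouse and human plasma, expressed as % bound.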
# [14] = Solubility of compound in fed state simulated intestinal fluid; assay type: physicochemical; method in brief: as §2
# [15] = target: Voltage-gated inwardly rectifying potassium channel KCNH2 (Homo sapiens, UniProt Q12809); test: Inhibition of human ERG expressed in HEK293 cells by whole cell patch clamp assay; assay type: cell-based
# Sequence of Voltage-gated inwardly rectifying potassium channel KCNH2 (Q12809 whole entry): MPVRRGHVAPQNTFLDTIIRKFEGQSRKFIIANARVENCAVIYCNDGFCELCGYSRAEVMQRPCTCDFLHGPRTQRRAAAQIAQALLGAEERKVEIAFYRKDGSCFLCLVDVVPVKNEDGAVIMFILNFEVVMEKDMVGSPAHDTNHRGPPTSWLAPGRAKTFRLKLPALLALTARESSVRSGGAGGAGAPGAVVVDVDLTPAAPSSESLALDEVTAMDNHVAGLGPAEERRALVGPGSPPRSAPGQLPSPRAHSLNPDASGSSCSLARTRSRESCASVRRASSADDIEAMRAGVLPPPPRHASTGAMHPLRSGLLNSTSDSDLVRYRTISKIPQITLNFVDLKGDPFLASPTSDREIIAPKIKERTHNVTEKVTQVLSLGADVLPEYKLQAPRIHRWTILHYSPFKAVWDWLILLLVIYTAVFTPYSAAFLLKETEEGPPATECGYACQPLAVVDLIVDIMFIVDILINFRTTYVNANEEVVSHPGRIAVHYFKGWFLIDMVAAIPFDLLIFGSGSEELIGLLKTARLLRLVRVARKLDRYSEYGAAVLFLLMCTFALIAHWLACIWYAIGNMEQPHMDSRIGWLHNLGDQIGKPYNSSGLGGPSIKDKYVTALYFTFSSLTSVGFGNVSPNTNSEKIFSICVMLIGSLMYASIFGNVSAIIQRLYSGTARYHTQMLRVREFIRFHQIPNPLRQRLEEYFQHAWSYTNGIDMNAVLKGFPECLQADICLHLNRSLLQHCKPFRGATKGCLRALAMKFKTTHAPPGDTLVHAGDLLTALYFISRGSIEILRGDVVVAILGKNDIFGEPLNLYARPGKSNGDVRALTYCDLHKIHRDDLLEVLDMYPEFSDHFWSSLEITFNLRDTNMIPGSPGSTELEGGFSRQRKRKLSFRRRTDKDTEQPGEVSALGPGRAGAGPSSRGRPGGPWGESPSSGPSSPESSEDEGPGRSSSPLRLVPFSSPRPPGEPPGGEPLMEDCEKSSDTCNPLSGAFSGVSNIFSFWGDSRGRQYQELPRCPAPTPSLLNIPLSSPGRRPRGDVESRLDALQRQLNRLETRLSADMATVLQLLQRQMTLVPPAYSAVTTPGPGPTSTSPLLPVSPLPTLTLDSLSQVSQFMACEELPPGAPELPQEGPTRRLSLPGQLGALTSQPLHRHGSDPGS
# Method in brief: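 hERG measured by whole-cell patch clamp in HEK293 cells, reported as IC50.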
# [16] = Cmax in Sprague-Dawley rat at 3 mg/kg, po administered through gavage by LC-MS/MS analysis; assay type: ADME, organism-based; design: dose 3 mg/kg, route oral; conditions: in vivo; method in brief: as §4
# [17] = Plasma clearance in Sprague-Dawley rat at 1 mg/kg, iv as bolus dose or 3 mg/kg, po administered through gavage measured up to 8 hrs by LC-MS/MS analysis; assay type: ADME, organism-based; method in brief: as §4
# [18] = Oral bioavailability in Sprague-Dawley rat at 3 mg/kg administered through gavage measured up to 8 hrs by LC-MS/MS analysis; assay type: ADME, organism-based; conditions: in vivo; method in brief: as §4
# Lymphoma cell line = test: Genotoxicity in mouse lymphoma cells in presence of rat liver S9 fraction; assay type: toxicity, cell-based
# Mus musculus [19] = organism: Mus musculus; test: animal or person; conditions: C57BL/6J; remark: listed apart in the source
# [20] = Kinetic solubility of compound by chemiluminescent nitrogen detection method; assay type: physicochemical; conditions: read-out: Kinetic_solubility; method in brief: as §2
# [21] = Protein binding in mouse plasma; assay type: ADME, cell-free; conditions: read-out: PPB (converted); method in brief: as §5
# Cytochrome P450 2C8 = target: T2, Cytochrome P450 2C8 (Homo sapiens, UniProt P10632); test: Inhibition of CYP2C8 in human liver microsomes; assay type: ADME
# T2 sequence (P10632 whole entry): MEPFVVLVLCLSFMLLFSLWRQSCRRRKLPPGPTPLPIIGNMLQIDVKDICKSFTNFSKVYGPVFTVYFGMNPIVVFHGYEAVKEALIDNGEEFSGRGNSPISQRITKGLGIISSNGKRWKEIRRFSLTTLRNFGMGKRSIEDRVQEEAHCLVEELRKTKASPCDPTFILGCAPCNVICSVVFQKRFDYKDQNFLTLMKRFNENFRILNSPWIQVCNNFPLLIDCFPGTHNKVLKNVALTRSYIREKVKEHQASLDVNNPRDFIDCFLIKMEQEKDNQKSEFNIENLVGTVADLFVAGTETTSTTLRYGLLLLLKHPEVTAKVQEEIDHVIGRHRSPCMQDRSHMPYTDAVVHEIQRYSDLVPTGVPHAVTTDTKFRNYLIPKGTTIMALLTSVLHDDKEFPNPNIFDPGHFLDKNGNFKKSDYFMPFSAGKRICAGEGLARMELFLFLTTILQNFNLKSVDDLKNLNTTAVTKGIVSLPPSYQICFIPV
compound,measurement,setting,value
CCNC(=O)Nc1ccc(-c2nc(N3CCOC[C@@H]3C)c3c(n2)C(C)(C)S(=O)(=O)C3)cc1,Time,Mus musculus [1],<= 8 hr
same,solubility,[2],11.1 µg/mL
same,CLH,[3],1.5 µL/min/g
same,EC50,Mus musculus [4],55 nM
same,Papp A→B,[5],0.047 ×10⁻⁶ cm/s
same,AUC,[6],14 µM·h
same,CLH,[7],< 0.6 µL/min/g
same,inhibition (INH),Cytochrome P450 3A4 [8],Not Active
same,CL,[9],45%
same,Activity,Mus musculus [10],59%
same,clearance,[11],41 mL/min/kg
same,TDI,Cytochrome P450 3A4 [12],Not Active
same,fraction unbound,[13],0.31
same,solubility,[14],60.1 µg/mL
same,IC50,[15],48000 nM
same,Cmax,[16],430 nM
same,clearance,[17],49 mL/min/kg
same,bioavailability,[18],44%
same,Activity,Lymphoma cell line,Non-Toxic
same,EC50,Mus musculus [19],220 nM
same,solubility kinetic,[20],150 µM
same,fraction unbound,[21],0.11
same,inhibition (INH),Cytochrome P450 2C8,Not Active
